According to ChEMBL document CHEMBL1146497, “Antifouling activity of brominated cyclopeptides from the marine sponge Geodia barretti” (J Nat Prod, 2004):
The source made the active and inactive calls. The rule behind the calls is not given here.

Assays:
Format in all cases: functional, organism-based
[1] = tested on: Amphibalanus improvisus; assay: Antifouling activity against Balanus improvisus […] assessed as inhibition of cyprid larval settlement
How it was run: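 Competent B. improvisus cyprids (20 ± 2 per dish) were exposed in 10 mL filtered seawater (0.2 µm), with four replicates and filtered-seawater controls. Test substances were dissolved in milliQ water and diluted into seawater as three tenfold concentration steps. Settled, living-unsettled and dead cyprids were scored as percentages.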

[2] = tested on: Amphibalanus improvisus; assay: Antifouling activity against Balanus improvisus […] assessed as inhibition of cyprid larval settlement at 0.1 to 10 uM after 3 to 4 days relative to control
How it was run: (§1)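 Competent Balanus improvisus cyprids (20 ± 2 per dish) in 10 mL filtered seawater (0.2 µm) containing test substance, dissolved first in milliQ water. Four replicate dishes per concentration, with filtered-seawater dishes as controls. Settled, living unsettled and dead cyprids were scored as percentages.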

[3] = tested on: Amphibalanus improvisus; assay: Antifouling activity against Balanus improvisus […] assessed as inhibition of cyprid larval settlement at 1.9 uM after 3 to 4 days relative to control; how it was run: as §1

Row | Compound | LC50 [1] | Activity [2] | Activity [3]
1 | N=C(N)NCCCC1NC(=O)C(Cc2c[nH]c3cc(Br)ccc23)NC1=O.O=C(O)C(F)(F)F (stereo unspecified) | 4 µg/mL | Active | –
2 | NC(Cc1c[nH]c2cc(F)ccc12)C(=O)O (racemic) | – | inactive | –
3 | NC(Cc1c[nH]c2ccc(Br)cc12)C(=O)O (racemic) | – | inactive | –
4 | N=C(N)NCCC[C@H](N)C(=O)O | – | inactive | –
5 | tributyltin-oxide | 0.09 µg/mL | – | –
6 | N[C@@H](Cc1c[nH]c2ccccc12)C(=O)O | – | inactive | –
7 | NC(Cc1c[nH]c2cc(Br)ccc12)C(=O)O (racemic) | – | inactive | –
8 | N=C(N)NCCC[C@@H]1NC(=O)/C(=C/c2c[nH]c3cc(Br)ccc23)NC1=O.O=C(O)C(F)(F)F | 0.4 µg/mL | Active | Active
